According to ChEMBL document CHEMBL1124798, “Design of peptidomimetic delta opioid receptor antagonists using the message-address concept” (J Med Chem, 1990):

How the values were obtained:
[1] = biological target: Delta-type opioid receptor (Mus musculus) (UniProt P32300); assay: Opioid receptor delta 1 antagonistic activity was measured by the displacement of DADLE in the mouse vas deferens at a concentration of 100 nM; type: functional
Outline: (§1)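 Mouse vas deferens. Antagonist (nM, as stated on line) incubated with the preparation 15 min before testing. δ agonist [D-Ala2,D-Leu5]enkephalin.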

[2] = biological target: Kappa-type opioid receptor (Cavia porcellus) (UniProt P41144); assay: Opioid receptor kappa 1 antagonistic activity was measured by the displacement of ethylketazocine in the guinea pig ileum at a concentration of 100 nM; type: functional, tissue-based
Outline: (§2)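 Guinea pig ileum. Antagonist (nM, as stated on line) incubated 15 min before testing. Agonists: morphine (μ) and ethylketazocine (κ).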

[3] = biological target: Delta-type opioid receptor (Mus musculus) (UniProt P32300); assay: Antagonist potency was determined as the ratio of [antagonist] to (IC50 ratio-1) for opioid receptor delta 1; type: functional
Outline: (§3)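 Ke (nM) = [antagonist]/(IC50 ratio − 1). IC50 ratio is agonist IC50 with antagonist over the control IC50 in the same preparation. Antagonist preincubated 15 min. Agonists: DADLE in mouse vas deferens (δ); morphine (μ) and ethylketazocine (κ) in guinea pig ileum. n ≥ 3.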

[4] = biological target: Mu-type opioid receptor (Cavia porcellus) (UniProt P97266); assay: Antagonist potency was determined as the ratio of [antagonist] to (IC50 ratio-1) for Opioid receptor mu 1; type: functional; outline: as §3
[5] = biological target: Kappa-type opioid receptor (Cavia porcellus) (UniProt P41144); assay: Opioid receptor kappa antagonistic activity was measured by the displacement of ethylketazocine in the guinea pig ileum at a concentration of 100 nM; type: functional, tissue-based; outline: as §2
[6] = biological target: Kappa-type opioid receptor (Cavia porcellus) (UniProt P41144); assay: Antagonist potency was determined as the ratio of [antagonist] to (IC50 ratio-1) for Opioid receptor kappa 1; type: functional; outline: as §3
[7] = biological target: Mu-type opioid receptor (Cavia porcellus) (UniProt P97266); assay: Opioid receptor mu 1 antagonistic activity was measured by the displacement of morphine in the guinea pig ileum at a concentration of 100 nM; type: functional, tissue-based; outline: as §2
[8] = biological target: Delta-type opioid receptor (Mus musculus) (UniProt P32300); assay: Opioid receptor delta antagonistic activity was measured by the displacement of DADLE in the mouse vas deferens at a concentration of 100 nM; type: functional; outline: as §1
[9] = biological target: Opioid receptors; delta & kappa (Homo sapiens) (UniProt P41145+P41143); assay: Selectivity ratio was determined from Ke value of Opioid receptor kappa 1 and Opioid receptor delta 1; type: protein assay; settings: Cavia porcellus
Outline: (§4)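 Ratios of Ke values, μ/δ or κ/δ. Each Ke = [antagonist]/(IC50 ratio − 1). δ from DADLE in mouse vas deferens; μ (morphine) and κ (ethylketazocine) in guinea pig ileum. 15 min antagonist preincubation, n ≥ 3.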

[10] = biological target: Opioid receptors; mu & delta (Homo sapiens) (UniProt P41143+P35372); assay: Selectivity ratio was determined from Ke value of Opioid receptor mu 1 and Opioid receptor delta 1; type: protein assay; settings: Cavia porcellus; outline: as §4
[11] = biological target: Mu-type opioid receptor (Cavia porcellus) (UniProt P97266); assay: Opioid receptor mu antagonistic activity was measured by the displacement of morphine in the guinea pig ileum at a concentration of 100 nM; type: functional, tissue-based; outline: as §2
[12] = biological target: T1, Mu-type opioid receptor (Cavia porcellus, UniProt P97266); assay: Binding affinity was measured by the displacement of [3H]- DAMGO in guinea pig brain membrane of Opioid receptor mu 1; type: cell membranes
Outline: (§5)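 Radioligand displacement from guinea pig brain membranes, modified Werling method. μ sites: [3H]DAMGO. δ sites: [3H]DADLE with 1 μM DAMGO. κ sites: [3H]ethylketazocine with 1 μM DAMGO.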

[13] = biological target: T2, Kappa-type opioid receptor (Cavia porcellus, UniProt P41144); assay: Binding affinity was measured by the displacement of [3H]- EK in guinea pig brain membrane of Opioid receptor kappa 1; type: cell membranes; outline: as §5
[14] = biological target: T2, Kappa-type opioid receptor; assay: Binding affinity was measured by the displacement of [3H]- EK in guinea pig brain membrane of opioid receptor kappa; type: cell membranes; outline: as §5
[15] = biological target: T1, Mu-type opioid receptor; assay: Binding affinity was measured by the displacement of [3H]- DAMGO in guinea pig brain membrane of opioid receptor mu; type: cell membranes; outline: as §5

Sequence of Delta-type opioid receptor (Mus musculus) (P32300 whole entry): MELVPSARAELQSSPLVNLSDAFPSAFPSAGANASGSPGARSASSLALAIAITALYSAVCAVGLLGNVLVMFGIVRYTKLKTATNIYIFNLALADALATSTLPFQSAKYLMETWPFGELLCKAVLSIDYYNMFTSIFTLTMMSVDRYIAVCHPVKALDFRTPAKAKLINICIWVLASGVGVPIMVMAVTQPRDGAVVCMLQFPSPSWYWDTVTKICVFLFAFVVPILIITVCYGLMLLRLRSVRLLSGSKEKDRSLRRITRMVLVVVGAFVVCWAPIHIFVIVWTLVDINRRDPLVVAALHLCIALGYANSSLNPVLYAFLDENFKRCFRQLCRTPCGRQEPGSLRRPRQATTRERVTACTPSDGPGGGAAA
Sequence of Opioid receptors; delta & kappa (Homo sapiens) (P41143 whole entry, looked up): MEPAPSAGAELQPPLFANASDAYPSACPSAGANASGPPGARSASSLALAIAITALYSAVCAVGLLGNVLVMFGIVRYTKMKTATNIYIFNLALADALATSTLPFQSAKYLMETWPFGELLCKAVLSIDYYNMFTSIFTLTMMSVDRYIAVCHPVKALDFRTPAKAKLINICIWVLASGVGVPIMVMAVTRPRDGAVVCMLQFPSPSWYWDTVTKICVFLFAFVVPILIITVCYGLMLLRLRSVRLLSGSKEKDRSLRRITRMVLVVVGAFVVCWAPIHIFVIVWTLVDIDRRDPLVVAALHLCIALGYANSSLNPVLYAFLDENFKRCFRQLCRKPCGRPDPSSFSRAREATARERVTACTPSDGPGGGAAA
Sequence of Opioid receptors; delta & kappa (Homo sapiens) (P41145 whole entry, looked up): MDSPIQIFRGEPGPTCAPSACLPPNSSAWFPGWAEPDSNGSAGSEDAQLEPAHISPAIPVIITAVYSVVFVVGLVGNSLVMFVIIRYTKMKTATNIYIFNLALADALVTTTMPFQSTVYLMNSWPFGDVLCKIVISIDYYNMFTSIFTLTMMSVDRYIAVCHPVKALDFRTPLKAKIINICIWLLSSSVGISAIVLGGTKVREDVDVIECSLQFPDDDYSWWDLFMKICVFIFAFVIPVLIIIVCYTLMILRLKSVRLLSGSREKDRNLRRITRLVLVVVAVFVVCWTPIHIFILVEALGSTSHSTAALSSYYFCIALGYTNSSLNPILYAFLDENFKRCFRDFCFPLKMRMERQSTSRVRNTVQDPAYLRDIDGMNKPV
T2 sequence (P41144 whole entry): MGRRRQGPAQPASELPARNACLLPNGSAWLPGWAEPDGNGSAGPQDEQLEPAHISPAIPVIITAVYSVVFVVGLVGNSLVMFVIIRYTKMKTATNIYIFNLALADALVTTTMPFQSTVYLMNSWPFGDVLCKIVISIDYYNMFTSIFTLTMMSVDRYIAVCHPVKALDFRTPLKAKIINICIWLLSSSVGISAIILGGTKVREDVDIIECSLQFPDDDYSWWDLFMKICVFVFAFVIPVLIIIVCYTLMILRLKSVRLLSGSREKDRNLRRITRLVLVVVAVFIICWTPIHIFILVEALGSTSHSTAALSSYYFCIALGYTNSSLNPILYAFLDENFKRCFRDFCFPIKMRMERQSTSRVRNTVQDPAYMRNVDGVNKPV
Sequence of Kappa-type opioid receptor (Cavia porcellus) (P41144 whole entry): as above
Sequence of Opioid receptors; mu & delta (Homo sapiens) (P35372 whole entry, looked up): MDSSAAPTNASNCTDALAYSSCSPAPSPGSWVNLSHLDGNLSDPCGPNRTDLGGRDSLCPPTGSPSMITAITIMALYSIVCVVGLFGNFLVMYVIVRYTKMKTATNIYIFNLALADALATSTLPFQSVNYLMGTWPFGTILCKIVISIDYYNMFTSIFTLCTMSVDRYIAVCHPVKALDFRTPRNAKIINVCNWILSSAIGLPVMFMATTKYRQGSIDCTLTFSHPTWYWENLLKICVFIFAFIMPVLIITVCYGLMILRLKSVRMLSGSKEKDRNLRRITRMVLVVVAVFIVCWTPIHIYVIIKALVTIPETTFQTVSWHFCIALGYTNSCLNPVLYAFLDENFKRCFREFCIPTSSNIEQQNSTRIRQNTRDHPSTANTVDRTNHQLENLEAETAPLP
Sequence of Opioid receptors; mu & delta (Homo sapiens) (P41143 whole entry, looked up): as the sequence (P41143 whole entry, looked up) above
T1 sequence (P97266 whole entry): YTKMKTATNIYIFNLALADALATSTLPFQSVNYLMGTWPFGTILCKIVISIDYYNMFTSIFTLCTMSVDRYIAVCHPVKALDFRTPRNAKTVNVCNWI
Sequence of Mu-type opioid receptor (Cavia porcellus) (P97266 whole entry): as above

Oc1ccc2[nH]c3c(c2c1)C[C@@]1(O)[C@H]2Cc4ccc(O)c5c4[C@@]1(CCN2CC1CC1)[C@H]3O5
IC50 ratio [1]: 4.7 | IC50 ratio [2]: 3.1 | Ke [3]: 27 nM | Ke [4]: 19 nM | IC50 ratio [5]: 3.1 | Ke [6]: 48 nM | IC50 ratio [7]: 6.4 | IC50 ratio [8]: 4.7 | Selectivity ratio [9]: 1.8 | Selectivity ratio [10]: 0.7 | IC50 ratio [11]: 6.4

Oc1ccc2c3c1O[C@H]1c4[nH]c5c(Br)cccc5c4C[C@@]4(O)[C@@H](C2)N(CC2CC2)CC[C@]314
IC50 ratio [1]: 85 | IC50 ratio [2]: 1.7 | Ki [12]: 0.029 µM | Ke [3]: 1.2 nM | Ki [13]: 0.333 µM | Ke [4]: 83 nM | Ki [14]: 0.333 µM | IC50 ratio [5]: 1.7 | Ke [6]: > 143 nM | Ki [15]: 0.029 µM | IC50 ratio [7]: 2.2 | IC50 ratio [8]: 85 | Selectivity ratio [9]: > 121 | Selectivity ratio [10]: 71 | IC50 ratio [11]: 2.2

Oc1ccc2c3c1O[C@H]1c4[nH]c5cc6ccccc6cc5c4C[C@@]4(O)[C@@H](C2)N(CC2CC2)CC[C@]314
IC50 ratio [1]: 4.7 | IC50 ratio [2]: 0.91 | Ke [3]: 27 nM | Ke [4]: > 118 nM | IC50 ratio [5]: 0.91 | Ke [6]: > 100 nM | IC50 ratio [7]: 0.85 | IC50 ratio [8]: 4.7 | Selectivity ratio [9]: > 4 | Selectivity ratio [10]: > 4 | IC50 ratio [11]: 0.85

Oc1ccc2c3c1O[C@H]1c4c(c5ccccc5n4-c4ccccc4)C[C@@]4(O)[C@@H](C2)N(CC2CC2)CC[C@]314
IC50 ratio [1]: 33 | IC50 ratio [2]: 6.7 | Ki [12]: 0.028 µM | Ke [3]: 3.1 nM | Ki [13]: 0.746 µM | Ke [4]: > 149 nM | Ki [14]: 0.746 µM | IC50 ratio [5]: 6.7 | Ke [6]: > 152 nM | Ki [15]: 0.028 µM | IC50 ratio [7]: 1.7 | IC50 ratio [8]: 33 | Selectivity ratio [9]: > 49 | Selectivity ratio [10]: > 48 | IC50 ratio [11]: 1.7

Oc1ccc2c3c1O[C@H]1c4[nH]c5c(F)cccc5c4C[C@@]4(O)[C@@H](C2)N(CC2CC2)CC[C@]314
IC50 ratio [1]: 287 | IC50 ratio [2]: 1.3 | Ki [12]: 0.049 µM | Ke [3]: 0.35 nM | Ki [13]: 0.321 µM | Ke [4]: 23 nM | Ki [14]: 0.321 µM | IC50 ratio [5]: 1.3 | Ke [6]: > 333 nM | Ki [15]: 0.049 µM | IC50 ratio [7]: 5.3 | IC50 ratio [8]: 287 | Selectivity ratio [9]: > 951 | Selectivity ratio [10]: 67 | IC50 ratio [11]: 5.3

CN1CC[C@]23c4c5ccc(O)c4O[C@H]2c2[nH]c4ccccc4c2C[C@@]3(O)[C@H]1C5 [OXYMORPHINDOLE]
IC50 ratio [1]: 1.6 | IC50 ratio [2]: 0.6 | Ki [12]: 0.468 µM | Ke [3]: 5 nM | Ki [13]: 4.47 µM | Ke [4]: > 111 nM | Ki [14]: 4.47 µM | IC50 ratio [5]: 0.6 | Ke [6]: > 167 nM | Ki [15]: 0.468 µM | IC50 ratio [7]: 0.9 | IC50 ratio [8]: 1.6 | IC50 ratio [11]: 0.9

COc1cccc2c3c([nH]c12)[C@@H]1Oc2c(O)ccc4c2[C@@]12CCN(CC1CC1)[C@H](C4)[C@]2(O)C3
IC50 ratio [1]: 66 | IC50 ratio [2]: 1.5 | Ki [12]: 0.016 µM | Ke [3]: 1.5 nM | Ki [13]: 0.043 µM | Ke [4]: 50 nM | Ki [14]: 0.043 µM | IC50 ratio [5]: 1.5 | Ke [6]: > 185 nM | Ki [15]: 0.016 µM | IC50 ratio [7]: 3 | IC50 ratio [8]: 66 | Selectivity ratio [9]: > 120 | Selectivity ratio [10]: 32 | IC50 ratio [11]: 3

Cc1ccc2c3c([nH]c2c1)[C@@H]1Oc2c(O)ccc4c2[C@@]12CCN(CC1CC1)[C@H](C4)[C@]2(O)C3
IC50 ratio [1]: 30 | IC50 ratio [2]: 1.7 | Ke [3]: 3.5 nM | Ke [4]: 55 nM | IC50 ratio [5]: 1.7 | Ke [6]: > 143 nM | IC50 ratio [7]: 2.8 | IC50 ratio [8]: 30 | Selectivity ratio [9]: > 41 | Selectivity ratio [10]: 16 | IC50 ratio [11]: 2.8

Oc1ccc2c3c1O[C@H]1c4[nH]c5cc(F)ccc5c4C[C@@]4(O)[C@@H](C2)N(CC2CC2)CC[C@]314
IC50 ratio [1]: 24 | IC50 ratio [2]: 1.6 | Ke [3]: 4.4 nM | Ke [4]: > 125 nM | IC50 ratio [5]: 1.6 | Ke [6]: > 167 nM | IC50 ratio [7]: 1.8 | IC50 ratio [8]: 24 | Selectivity ratio [9]: > 38 | Selectivity ratio [10]: > 28 | IC50 ratio [11]: 1.8

Cc1cccc2c3c([nH]c12)[C@@H]1Oc2c(O)ccc4c2[C@@]12CCN(CC1CC1)[C@H](C4)[C@]2(O)C3
IC50 ratio [1]: 67 | IC50 ratio [2]: 1.3 | IC50 ratio [5]: 1.3 | Ke [6]: > 333 nM | IC50 ratio [7]: 7.1 | IC50 ratio [8]: 67 | Selectivity ratio [9]: > 221 | IC50 ratio [11]: 7.1

CN1CC[C@]23c4c5ccc(O)c4O[C@H]2c2c(c4ccccc4n2C)C[C@@]3(O)[C@H]1C5
IC50 ratio [1]: 1.2 | IC50 ratio [2]: 0.5 | Ke [3]: > 416 nM | Ke [4]: > 135 nM | IC50 ratio [5]: 0.5 | Ke [6]: > 200 nM | IC50 ratio [7]: 0.74 | IC50 ratio [8]: 1.2 | IC50 ratio [11]: 0.74

Oc1ccc2c3c1O[C@H]1c4[nH]c5c(ccc6ccccc65)c4C[C@@]4(O)[C@@H](C2)N(CC2CC2)CC[C@]314
IC50 ratio [1]: 12.1 | IC50 ratio [2]: 0.9 | Ke [3]: 9 nM | Ke [4]: > 500 nM | IC50 ratio [5]: 0.9 | Ke [6]: > 111 nM | IC50 ratio [7]: 1.2 | IC50 ratio [8]: 12.1 | Selectivity ratio [9]: > 12 | Selectivity ratio [10]: > 55 | IC50 ratio [11]: 1.2

CC(=O)O[C@@]12Cc3c([nH]c4ccccc34)[C@@H]3Oc4c(O)ccc5c4[C@@]31CCN(CC1CC1)[C@@H]2C5
IC50 ratio [1]: 43 | IC50 ratio [2]: 1.8 | Ke [3]: 2.4 nM | Ke [4]: > 263 nM | IC50 ratio [5]: 1.8 | Ke [6]: > 127 nM | IC50 ratio [7]: 1.4 | IC50 ratio [8]: 43 | Selectivity ratio [9]: > 54 | Selectivity ratio [10]: > 111 | IC50 ratio [11]: 1.4

Oc1ccc2c3c1O[C@H]1c4[nH]c5c(O)cccc5c4C[C@@]4(O)[C@@H](C2)N(CC2CC2)CC[C@]314
IC50 ratio [1]: 239 | IC50 ratio [2]: 1.4 | Ke [3]: 0.42 nM | Ke [4]: > 111 nM | IC50 ratio [5]: 1.4 | Ke [6]: > 250 nM | IC50 ratio [7]: 1.9 | IC50 ratio [8]: 239 | Selectivity ratio [9]: > 595 | Selectivity ratio [10]: > 264 | IC50 ratio [11]: 1.9

CC(C)(S)[C@@H](NC(=O)[C@H](Cc1ccc(O)cc1)NC(=O)CNC(=O)[C@H](NC(=O)[C@@H](N)Cc1ccccc1)C(C)(C)S)C(=O)O
Selectivity ratio [9]: 202 | Selectivity ratio [10]: 52

COc1ccc2c3c1O[C@H]1c4[nH]c5ccccc5c4C[C@@]4(O)[C@@H](C2)N(CC2CC2)CC[C@]314
IC50 ratio [1]: 1.5 | IC50 ratio [2]: 0.6 | Ki [12]: 0.55 µM | Ke [3]: > 200 nM | Ki [13]: > 1 µM | Ke [4]: > 333 nM | Ki [14]: > 1 µM | IC50 ratio [5]: 0.6 | Ke [6]: > 167 nM | Ki [15]: 0.55 µM | IC50 ratio [7]: 1.3 | IC50 ratio [8]: 1.5 | IC50 ratio [11]: 1.3

Oc1ccc2c3c1O[C@H]1c4[nH]c5ccccc5c4C[C@@]4(O)[C@@H](C2)N(CC2CC2)CC[C@]314 [NALTRINDOLE]
Ki [12]: 0.0038 µM | Ki [13]: 0.332 µM | Ki [14]: 0.332 µM

CCOc1cccc2c3c([nH]c12)[C@@H]1Oc2c(O)ccc4c2[C@@]12CCN(CC1CC1)[C@H](C4)[C@]2(O)C3
IC50 ratio [1]: 178 | IC50 ratio [2]: 0.67 | Ke [3]: 0.57 nM | Ke [4]: 13 nM | IC50 ratio [5]: 0.67 | IC50 ratio [7]: 8.3 | IC50 ratio [8]: 178 | Selectivity ratio [10]: 24 | IC50 ratio [11]: 8.3
